Reference: ChEMBL document CHEMBL1926598, “Synthesis, anti-inflammatory activity and ulcerogenic liability of novel nitric oxide donating/chalcone hybrids” (Bioorg Med Chem, 2012)

Columns and labels:
[1] = system: Rattus norvegicus; assay: Antiinflammatory activity in albino rat assessed as inhibition of carrageenan-induced paw edema at 100 mg/kg, po administered 30 mins prior to challenge measured after 2 hrs relative to untreated control; type: functional
In short: (§1)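 Adult male albino rats (120–140 g), groups of four, fasted 24 h with water allowed. Test compound suspended in 0.5% w/v CMC in water, given orally at 100 mg/kg; controls received CMC alone. After 30 min, 0.1 mL of 1% carrageenan in saline injected subplantar into right hind paw, saline into left. Paw thickness measured by caliper; % inhibition = [(VR−VL)control − (VR−VL)treated]/(VR−VL)control ×100; one-way ANOVA versus control.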

[2] = system: Rattus norvegicus; assay: Antiinflammatory activity in albino rat assessed as inhibition of carrageenan-induced paw edema at 100 mg/kg, po administered 30 mins prior to challenge measured after 1 hr relative to untreated control; type: functional; in short: as §1
[3] = system: Rattus norvegicus; assay: Antiinflammatory activity in albino rat assessed as inhibition of carrageenan-induced paw edema at 100 mg/kg, po administered 30 mins prior to challenge measured after 3 hrs relative to untreated control; type: functional; in short: as §1
[4] = system: Rattus norvegicus; assay: Gastric toxicity in albino rat assessed as ulcer index at 100 mg/kg, po after 5 hrs; type: organism-based; parameters: dose 100 mg/kg, route oral; conditions: in vivo
In short: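 Rats dosed orally at 100 mg/kg in 0.5% CMC (n = 4). Stomach lesions counted and graded by area: level I <1 mm², II 1–3 mm², III >3 mm². Ulcer index = 1×(level I count) + 2×(level II) + 3×(level III). Mean ± SEM; one-way ANOVA versus control.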

[5] = system: Rattus norvegicus; assay: Antiinflammatory activity in albino rat assessed as inhibition of carrageenan-induced paw edema at 100 mg/kg, po administered 30 mins prior to challenge measured after 5 hrs relative to untreated control; type: functional; in short: as §1
[6] = system: Rattus norvegicus; assay: Antiinflammatory activity in albino rat assessed as inhibition of carrageenan-induced paw edema at 100 mg/kg, po administered 30 mins prior to challenge measured after 4 hrs relative to untreated control; type: functional; in short: as §1
[7] = Induction of nitric oxide release at 0.1 mM after 6 hrs in phosphate buffer at pH 7.4 by Griess assay; type: physicochemical; conditions: pH 7.4, 6 h, 100 µM
In short: (§2)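 Compound at a final 10^-4 M with 0.5 mM N-acetylcysteine in phosphate buffer pH 7.4 at 37 °C. Reaction mixture treated with Griess reagent (sulfanilamide, N-naphthylethylenediamine, phosphoric acid), 10 min at room temperature, absorbance read at 546 nm. Sodium nitrite standards (10–80 nmol/mL) used for calibration. NO reported as mol/mol, n = 4 reaction mixtures.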

[8] = Induction of nitric oxide release at 0.1 mM in 0.1 N HCl buffer at pH 1.0 by Griess assay; type: physicochemical; conditions: pH 1, 100 µM
In short: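 Griess procedure as at neutral pH, but in 0.1 N HCl pH 1 in place of phosphate buffer. Compound at a final 10^-4 M with N-acetylcysteine, 37 °C. Absorbance read at 546 nm against sodium nitrite standards (10–80 nmol/mL). Release expressed relative to a theoretical 1 mol NO/mol compound.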

[9] = Induction of nitric oxide release at 0.1 mM after 4 hrs in phosphate buffer at pH 7.4 by Griess assay; type: physicochemical; conditions: pH 7.4, 4 h, 100 µM; in short: as §2
[10] = Induction of nitric oxide release at 0.1 mM after 2 hrs in phosphate buffer at pH 7.4 by Griess assay; type: physicochemical; conditions: pH 7.4, 2 h, 100 µM; in short: as §2
[11] = system: Rattus norvegicus; assay: Antiinflammatory activity in albino rat assessed as inhibition of carrageenan-induced paw edema at 100 mg/kg, po administered 30 mins prior to challenge measured after 3 hrs relative to indomethacin; type: functional; parameters: scale not given: the % may be the effect or the level left
In short: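 Carrageenan paw edema in male albino rats (120–140 g, n = 4, fasted 24 h), compound 100 mg/kg po in 0.5% CMC 30 min before subplantar 1% carrageenan (0.1 mL). Percent edema inhibition at the stated hour from right minus left paw thickness versus the CMC control, then expressed as a percentage of the indomethacin (100 mg/kg) response at the same time.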

[12] = Induction of nitric oxide release at 0.1 mM after 1 hr in phosphate buffer at pH 7.4 by Griess assay; type: physicochemical; conditions: pH 7.4, 1 h, 100 µM; in short: as §2
[13] = Induction of nitric oxide release at 0.1 mM after 5 hrs in phosphate buffer at pH 7.4 by Griess assay; type: physicochemical; conditions: pH 7.4, 5 h, 100 µM; in short: as §2
[14] = Induction of nitric oxide release at 0.1 mM after 3 hrs in phosphate buffer at pH 7.4 by Griess assay; type: physicochemical; conditions: pH 7.4, 3 h, 100 µM; in short: as §2

With `CC(Br)C(=O)Nc1ccc(C(=O)/C=C/c2ccco2)cc1` (stereo unspecified) the inhibition in vivo at 100 mg/kg [1] was 37%, the inhibition in vivo at 100 mg/kg [2] was 30% and the inhibition in vivo at 100 mg/kg [3] was 42%. For the same compound, the UI [4] was 25.3, the inhibition in vivo at 100 mg/kg [5] was 34% and the inhibition in vivo at 100 mg/kg [6] was 36%.
In the case of `COc1ccc(/C=C/C(=O)c2ccc(NC(=O)C(C)Br)cc2)cc1` (stereo unspecified), the inhibition in vivo at 100 mg/kg [1] is reported as 40%, the inhibition in vivo at 100 mg/kg [2] is reported as 39% and the inhibition in vivo at 100 mg/kg [3] is reported as 40%. The UI [4] was 30.1, the inhibition in vivo at 100 mg/kg [5] was 31% and the inhibition in vivo at 100 mg/kg [6] was 38%.
In the case of `COc1ccc(/C=C/C(=O)c2ccc(NC(=O)COc3ccc(C(C)=O)cc3)cc2)cc1`, the inhibition in vivo at 100 mg/kg [1] is reported as 35%, the inhibition in vivo at 100 mg/kg [2] is reported as 28% and the inhibition in vivo at 100 mg/kg [3] is reported as 42%. It also gave a UI [4] of 6, an inhibition in vivo at 100 mg/kg [5] of 30% and an inhibition in vivo at 100 mg/kg [6] of 33%.
`[O-][n+]1onc(-c2ccccc2)c1CO` showed a UI [4] of 1.5.
Work on `CC(O[N+](=O)[O-])C(=O)Nc1ccc(C(=O)/C=C/c2ccc3c(c2)OCO3)cc1` (stereo unspecified) yielded an Activity [7] of 0.12 mol/mol, an inhibition in vivo at 100 mg/kg [1] of 40% and an inhibition in vivo at 100 mg/kg [2] of 45%. The Activity [8] was “Not Active”, the Activity [9] was 0.28 mol/mol and the inhibition in vivo at 100 mg/kg [3] was 59%. The Activity [10] was 0.14 mol/mol, the Activity [11] was 77% and the UI [4] was 4. The Activity [12] was 0.1 mol/mol, the inhibition in vivo at 100 mg/kg [5] was 53% and the inhibition in vivo at 100 mg/kg [6] was 54%. The Activity [13] was 0.15 mol/mol and the Activity [14] was 0.4 mol/mol.
Compound `CC(Br)C(=O)Nc1ccc(C(=O)/C=C/c2ccc(Cl)cc2)cc1` (stereo unspecified) has an inhibition in vivo at 100 mg/kg [1] of 45%, an inhibition in vivo at 100 mg/kg [2] of 39% and an inhibition in vivo at 100 mg/kg [3] of 59%. It also gave a UI [4] of 16.7, an inhibition in vivo at 100 mg/kg [5] of 50% and an inhibition in vivo at 100 mg/kg [6] of 54%.
In the case of `Nc1ccc(C(=O)/C=C/c2ccc(Cl)cc2)cc1`, the inhibition in vivo at 100 mg/kg [1] is reported as 50%, the inhibition in vivo at 100 mg/kg [2] is reported as 41% and the inhibition in vivo at 100 mg/kg [3] is reported as 60%. It also gave a UI [4] of 18, an inhibition in vivo at 100 mg/kg [5] of 54% and an inhibition in vivo at 100 mg/kg [6] of 58%.
For `CC(Br)C(=O)Nc1ccc(C(=O)/C=C/c2ccc3c(c2)OCO3)cc1` (stereo unspecified), the inhibition in vivo at 100 mg/kg [1] was 43%, the inhibition in vivo at 100 mg/kg [2] was 37% and the inhibition in vivo at 100 mg/kg [3] was 56%. It also gave a UI [4] of 18, an inhibition in vivo at 100 mg/kg [5] of 50% and an inhibition in vivo at 100 mg/kg [6] of 53%.
With `Nc1ccc(C(=O)/C=C/c2ccco2)cc1` the inhibition in vivo at 100 mg/kg [1] was 38%, the inhibition in vivo at 100 mg/kg [2] was 33% and the inhibition in vivo at 100 mg/kg [3] was 42%. The UI [4] was 29, the inhibition in vivo at 100 mg/kg [5] was 30% and the inhibition in vivo at 100 mg/kg [6] was 33%.
`CC(O[N+](=O)[O-])C(=O)Nc1ccc(C(=O)/C=C/c2ccco2)cc1` (stereo unspecified) gave an Activity [7] of 0.09 mol/mol, an inhibition in vivo at 100 mg/kg [1] of 48% and an inhibition in vivo at 100 mg/kg [2] of 41%. The Activity [8] was “Not Active”, the Activity [9] was 0.13 mol/mol and the inhibition in vivo at 100 mg/kg [3] was 54%. It also gave an Activity [10] of 0.11 mol/mol, an Activity [11] of 69% and a UI [4] of 5.7. It also gave an Activity [12] of 0.09 mol/mol, an inhibition in vivo at 100 mg/kg [5] of 49% and an inhibition in vivo at 100 mg/kg [6] of 49%. For the same compound, the Activity [13] was 0.11 mol/mol and the Activity [14] was 0.38 mol/mol.
